The record followed here is ChEMBL document CHEMBL1136740, “New active series of growth hormone secretagogues” (J Med Chem, 2003).

Non-standard residues stand in square brackets, D forms with d. Residues, ends and D or L forms follow the SMILES beside them. dTrp(2-Me) = Cc1[nH]c2ccccc2c1C[C@@H](N)C(=O)O; Aib = CC(C)(N)C(=O)O

The subject of this assay is Rattus norvegicus. Nature of the assay: Ratio of GH release stimulated by 300 ug/kg of compound to that of GH release stimulated by 300 ug/kg of hexarelin in infant rat (sc injection). The class given is functional. Summed up: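 Male 10-day-old Sprague-Dawley pups, about 25 g, eight per group. Dosed sc at 300 µg/kg, with solvent as DMSO at final 1:300 dilution. Killed by decapitation 15 min later; trunk-blood plasma GH measured by RIA against the NIDDK rat standard, in ng/mL. Response compared with hexarelin at the same dose.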
As to `CC(=O)N[C@@H](Cc1c[nH]c2ccccc12)NC(=O)[C@@H](Cc1c[nH]c2ccccc12)NC(=O)C1(N)CCNCC1`, the Ratio is reported as 0.46.
On to `CC(=O)N[C@@H](Cc1c[nH]c2ccccc12)N(C)C(=O)[C@@H](Cc1c[nH]c2ccccc12)NC(=O)C(C)(C)N`, for which the Ratio is 0.65.
In the case of `CC(C)(N)C(=O)N[C@@H](Cc1c[nH]c2ccccc12)C(=O)N[C@@H](Cc1c[nH]c2ccccc12)NC=O`, the Ratio is 0.08.
With `CC(C)(N)C(=O)N[C@H](Cc1c[nH]c2ccccc12)C(=O)N[C@H](Cc1c[nH]c2ccccc12)NC(=O)CCC1CCCCC1` the figure was 0.15; with `Cc1[nH]c2ccccc2c1C[C@@H](NC(=O)[C@@H](N)Cc1c[nH]cn1)C(=O)N[C@@H](C)C(=O)N[C@@H](Cc1c[nH]c2ccccc12)C(=O)N[C@H](Cc1ccccc1)C(=O)N[C@@H](CCCCN)C(N)=O` [EXAMORELIN] (H-H[dTrp(2-Me)]AW[dF]K-NH2), 1.
In the case of `CNC(C)(C)C(=O)N[C@H](Cc1c[nH]c2ccccc12)C(=O)N[C@H](Cc1c[nH]c2ccccc12)N(C)C(C)=O`, the Ratio is given as 1.21.
As to `CNC(C)(C)C(=O)N[C@H](Cc1c[nH]c2ccccc12)C(=O)N[C@H](Cc1c[nH]c2ccccc12)NC(=O)Cc1ccccc1`, the Ratio amounted to 0.16.
As for `CNC(C)(C)C(=O)N[C@H](Cc1c[nH]c2ccccc12)C(=O)N[C@H](Cc1c[nH]c2ccccc12)NC(=O)Cc1c[nH]c2ccccc12`, the Ratio is 0.17.
As to `CC(=O)N[C@@H](Cc1c[nH]c2ccccc12)NC(=O)[C@@H](Cc1c[nH]c2ccccc12)NC(=O)CC(C)C`, the Ratio is 0.11.
The same measure for `Cc1[nH]c2ccccc2c1C[C@H](NC=O)NC(=O)[C@@H](Cc1c(C)[nH]c2ccccc12)NC(=O)C(C)(C)N`: 0.08.
Consider `CNC(C)(C)C(=O)N[C@H](Cc1c[nH]c2ccccc12)C(=O)N[C@@H](Cc1c[nH]c2ccccc12)N(C)C(C)=O`, for which the Ratio is listed as 0.2.
As for `CC(C)(N)C(=O)N[C@H](Cc1c[nH]c2ccccc12)C(=O)N[C@H](Cc1c[nH]c2ccccc12)NC(=O)Cc1c[nH]c2ccccc12`, the Ratio was found to be 0.16.
Regarding `CC(=O)N[C@@H](Cc1c[nH]c2ccccc12)NC(=O)[C@@H](Cc1c[nH]c2ccccc12)NC(C)=O`, the Ratio stood at 0.13.
Take `CC(C)(N)C(=O)N[C@H](Cc1c[nH]c2ccccc12)C(=O)N[C@](C)(Cc1c[nH]c2ccccc12)NC=O`: the Ratio is 0.91.
With `CC(C)(N)C(=O)N[C@H](Cc1c[nH]c2ccccc12)C(=O)N[C@@H](Cc1c[nH]c2ccccc12)NC=O`, the Ratio worked out at 0.28.
Consider `CN[C@H](Cc1c[nH]c2ccccc12)C(=O)N[C@H](Cc1c[nH]c2ccccc12)NC=O`, for which the Ratio turned out to be 0.09.
`CN(C)C(C)(C)C(=O)N[C@H](Cc1c[nH]c2ccccc12)C(=O)N[C@H](Cc1c[nH]c2ccccc12)NC=O`: the Ratio is 0.69.
On to `CC(C)CC(=O)N[C@H](Cc1c[nH]c2ccccc12)C(=O)N[C@H](Cc1c[nH]c2ccccc12)NC=O`, for which the Ratio is given as 0.09.
With `Cc1[nH]c2ccccc2c1C[C@@H](NC(=O)[C@@H](Cc1c(C)[nH]c2ccccc12)NC(=O)C(C)(C)N)C(N)=O` (H-[Aib]-[dTrp(2-Me)]-[dTrp(2-Me)]-NH2) the figure was 0.89.
As for `CNC(C)(C)C(=O)N[C@H](Cc1c[nH]c2ccccc12)C(=O)N[C@H](Cc1c[nH]c2ccccc12)NC(=O)CCC1CCCCC1`, the Ratio was 0.16.
Consider `CNC(C)(C)C(=O)N[C@H](Cc1c[nH]c2ccccc12)C(=O)N[C@H](Cc1c[nH]c2ccccc12)NC(=O)C1CCCCN1` (some centres undefined), for which the Ratio is reported as 0.85.
With `CC(C)(N)C(=O)N[C@@H](Cc1c[nH]c2ccccc12)C(=O)N[C@H](Cc1c[nH]c2ccccc12)NC=O` the figure was 0.07.
In the case of `CNC(C)(C)C(=O)N[C@H](Cc1c[nH]c2ccccc12)C(=O)N[C@](C)(Cc1c[nH]c2ccccc12)NC(C)=O`, the Ratio is given as 1.
Regarding `Cc1[nH]c2ccccc2c1C[C@@H](NC=O)NC(=O)[C@@H](Cc1c(C)[nH]c2ccccc12)NC(=O)C(C)(C)N`, the Ratio amounted to 0.12.
